pIC50, pKi: −log10 of the molar value.
Columns and labels:
Cytochrome P450 3A4 [1] = biological target: T1, Cytochrome P450 3A4 (Homo sapiens, UniProt P08684); assay: Inhibition of human CYP3A4 in human liver microsomes preincubated with NADPH; format: ADME, Microsome
Cytochrome P450 3A4 [2] = biological target: T1, Cytochrome P450 3A4; assay: Inhibition of human CYP3A4; format: ADME
[3] = biological target: Hepatocyte growth factor receptor (Homo sapiens, UniProt P08581); assay: Inhibition of c-Met by HTRF assay
CYP3A4 = CYP3A4 (Homo sapiens, UniProt P08684); assay: Selective ratio of human CYP3A4 IC50 to human CYP3A4 IC50 with pre-incubation; format: ADME; conditions: read-out: Ratio IC50
[4] = Half life in Sprague-Dawley rat at 0.25 mg/kg, iv in 20% hydroxypropyl beta-cyclodextrin in water pH 3.5 w/MSA vehicle; format: ADME, organism-based; design: dose 0.25 mg/kg, route intravenous; conditions: in vivo
Procedure, shortened: (§1)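 Male Sprague-Dawley rats, n=3, dosed intravenously at 0.25 mg/kg in 20% hydroxypropyl beta-cyclodextrin in water (pH 3.5, adjusted with MSA). In the same study, a separate oral arm used 2 mg/kg in 2% HMPC/1% Tween in water (pH 2.2, HCl) to derive bioavailability.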

Mus musculus [5] = assay: Toxicity in mouse xenografted with TPR-Met expressing NIH/3T3 up to 100 mg/kg, po over 22 days q.d; format: organism-based, NIH3T3; design: dose 100 mg/kg, route oral; conditions: in vivo, 528 h
Procedure, shortened: (§2)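 NIH3T3 cells transfected with human TPR-Met, implanted as xenograft in mice. Dosing by oral gavage once daily at 3, 10, 30 and 100 mg/kg for 22 days, starting 24 h after tumor cell implantation. Vehicle: 2% HMPC, 1% Tween in water pH 2.2 w/MSA. Tumor growth and body weight followed; n = 12 per group, mean ± standard error. AUC(0-24) taken at ED50 and ED90.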

Mus musculus [6] = species on record: Mus musculus; assay: Inhibition of HGF-induced c-Met phosphorylation in BALB/c mouse plasma after 6 hrs by electrochemiluminescent assay; format: functional
Procedure, shortened: (§3)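 Mice were given 30 mg/kg by oral gavage in 2% HMPC, 1% Tween in water pH 2.2 w/MSA, then challenged with HGF. HGF-induced c-Met phosphorylation in liver was quantified at several time points. Plasma and liver drug levels were measured alongside. n = 3, mean ± standard deviation.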

[7] = Intrinsic clearance in human liver microsomes; format: ADME, Microsome
Procedure, shortened: (§4)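 Intrinsic clearance was measured in vitro in rat, mouse and human liver microsomes.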

[8] = Volume of distribution at steady state in Sprague-Dawley rat at 0.25 mg/kg, iv in 20% hydroxypropyl beta-cyclodextrin in water pH 3.5 w/MSA vehicle; format: ADME, organism-based; design: dose 0.25 mg/kg, route intravenous; conditions: in vivo, read-out: Vdss
Procedure, shortened: (§5)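 Male Sprague-Dawley rats, n=3. Intravenous dosing at 0.25 mg/kg in DMSO or in 20% hydroxypropyl beta-cyclodextrin in water pH 3.5 w/MSA. Oral dosing at 2 mg/kg in 2% HMPC, 1% Tween in water pH 2.2 w/HCl.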

[9] = Oral bioavailability in Sprague-Dawley rat at 2 mg/kg; format: ADME, organism-based; conditions: in vivo; procedure, shortened: as §5
[10] = biological target: Voltage-gated inwardly rectifying potassium channel KCNH2 (Homo sapiens, UniProt Q12809); assay: Inhibition of human ERG
[11] = Plasma protein binding in rat at 5 ug/ml; format: ADME, cell-free; conditions: read-out: PPB (converted)
Procedure, shortened: (§6)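 Plasma protein binding was measured by equilibrium dialysis at 5 µg/mL.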

Homo sapiens = species on record: Homo sapiens; assay: Plasma protein binding in human at 5 ug/ml; conditions: read-out: PPB (converted)
[12] = Intrinsic clearance in mouse liver microsomes; format: ADME, Microsome; procedure, shortened: as §4
Mus musculus [13] = assay: Inhibition of HGF-induced c-Met phosphorylation in BALB/c mouse liver at 30 mg/kg, po after 12 hrs by electrochemiluminescent assay; format: functional; procedure, shortened: as §3
NIH3T3 = assay: Antitumor activity against TPR-Met expressing NIH/3T3 xenografted in mouse dosed po over 22 days q.d; format: functional; conditions: 528 h; procedure, shortened: as §2
Heart = assay: Cardiotoxicity in rabbit heart assessed as electrocardiographic parameters up to 3 uM; format: toxicity, tissue-based, Oryctolagus cuniculus
[14] = Intrinsic clearance in rat liver microsomes; format: ADME, Microsome; procedure, shortened: as §4
[15] = AUC (0 to 24 hrs) in mouse at ED90, po; format: ADME, organism-based; design: time < 24 hr, route oral; conditions: plasma; procedure, shortened: as §2
[16] = Clearance in Sprague-Dawley rat at 0.25 mg/kg, iv in 20% hydroxypropyl beta-cyclodextrin in water pH 3.5 w/MSA vehicle; format: ADME, organism-based; design: dose 0.25 mg/kg, route intravenous; conditions: in vivo; procedure, shortened: as §1
Mus musculus [17] = species on record: Mus musculus; assay: Inhibition of HGF-induced c-Met phosphorylation in BALB/c mouse liver after 6 hrs by electrochemiluminescent assay; format: functional; procedure, shortened: as §3
[18] = AUC (0 to 24 hrs) in mouse at ED50, po; format: ADME, organism-based; design: time < 24 hr, route oral; conditions: plasma; procedure, shortened: as §2
[19] = AUC (0 to infinity) in Sprague-Dawley rat at 2 mg/kg, po; format: ADME, organism-based; design: time infinity, dose 2 mg/kg, route oral; conditions: plasma; procedure, shortened: as §5
[20] = Volume of distribution at steady state in Sprague-Dawley rat at 0.25 mg/kg, iv in DMSO vehicle; format: ADME, organism-based; design: dose 0.25 mg/kg, route intravenous; conditions: in vivo, read-out: Vdss; procedure, shortened: as §5
[21] = Half life in Sprague-Dawley rat at 0.25 mg/kg, iv in DMSO vehicle; format: ADME, organism-based; design: dose 0.25 mg/kg, route intravenous; conditions: in vivo; procedure, shortened: as §5
[22] = Clearance in Sprague-Dawley rat at 0.25 mg/kg, iv in DMSO vehicle; format: ADME, organism-based; design: dose 0.25 mg/kg, route intravenous; conditions: in vivo; procedure, shortened: as §5
[23] = Plasma protein binding in mouse at 5 ug/ml; format: ADME, cell-free; conditions: read-out: PPB (converted); procedure, shortened: as §6

COc1ccc2c(OCc3nnc4ccc(-c5cc(F)c(F)c(F)c5)nn34)ccnc2c1 gave a pIC50 (Cytochrome P450 3A4 [1]) of 5.70, a pIC50 (Cytochrome P450 3A4 [2]) of 4.54 and a pIC50 [3] of 8.30. The IC50 shift (CYP3A4) was 14.

Work on COc1ccc2c(OCc3nnc4ccc(-c5cc(F)cc(F)c5)nn34)ccnc2c1 yielded a pIC50 (Cytochrome P450 3A4 [1]) of 5.08 and a pIC50 (Cytochrome P450 3A4 [2]) of less than 4.30.

For COc1ccc2c(OCc3nnc4ccc(-c5cc(C)ns5)nn34)ccnc2c1, the pIC50 (Cytochrome P450 3A4 [1]) was 5.32 and the pIC50 (Cytochrome P450 3A4 [2]) was 4.77.

With COc1cnc2c(NCc3nnc4ccc(-c5cc(C)ns5)nn34)ccnc2c1 the half-life [4] was 106 min, the pIC50 (Cytochrome P450 3A4 [1]) was 4.59 and the Activity (Mus musculus [5]) was “Non-toxic”. For the same compound, the EC90 (Mus musculus [6]) was 136 nM, the microsomal CLint [7] was 24 µL/min/mg and the Vd [8] was 0.303 L/kg. The bioavailability [9] was 30.5%, the pKi [10] was 5.80 and the fraction unbound at 5 ug/ml [11] was 0.007. The fraction unbound at 5 ug/ml (Homo sapiens) was 0.025, the microsomal CLint [12] was 60 µL/min/mg and the inhibition in vivo at 30 mg/kg (Mus musculus [13]) was greater than 50%. The ED50 (NIH3T3) was 3.3 mg/kg, the ED90 (NIH3T3) was 22 mg/kg and the Activity (Heart) was “Non-toxic”. For the same compound, the pIC50 (Cytochrome P450 3A4 [2]) was less than 4.30, the microsomal CLint [14] was 59 µL/min/mg and the AUC(0-t) at 24 h [15] was 4.7 µM·h. It also gave a clearance [16] of 3.08 mL/min/kg, an EC90 (Mus musculus [17]) of 1.8 µM and an AUC(0-t) at 24 h [18] of 0.43 µM·h. It also gave an AUC(0-inf) [19] of 3500 ng·h/mL.

Compound COc1cnc2c(NCc3nnc4ccc(-c5cc(F)c(F)c(F)c5)nn34)ccnc2c1 has a pIC50 (Cytochrome P450 3A4 [1]) of 4.80 and a pIC50 (Cytochrome P450 3A4 [2]) of less than 4.30.

For COc1ccc2c(NCc3nnc4ccc(-c5ccccc5)nn34)ccnc2c1, the pIC50 (Cytochrome P450 3A4 [1]) was 4.30, the pIC50 (Cytochrome P450 3A4 [2]) was less than 4.30 and the pIC50 [3] was 5.86. It also gave an IC50 shift (CYP3A4) greater than 1.

COc1cnc2c(NCc3nnc4ccc(-c5ccc(F)c(F)c5)nn34)ccnc2c1 gave a pIC50 (Cytochrome P450 3A4 [1]) of 5.04 and a pIC50 (Cytochrome P450 3A4 [2]) of less than 4.30.

COc1cnc2c(NCc3nnc4ccc(-c5cc(F)cc(F)c5)nn34)ccnc2c1 gave a Vd [20] of 0.201 L/kg, a pIC50 (Cytochrome P450 3A4 [1]) of 4.54 and a half-life [21] of 230 min. The microsomal CLint [7] was 47 µL/min/mg, the clearance [22] was 0.717 mL/min/kg and the bioavailability [9] was 62%. For the same compound, the pKi [10] was 6.70, the fraction unbound at 5 ug/ml [11] was 0.002 and the fraction unbound at 5 ug/ml (Homo sapiens) was 0.008. The microsomal CLint [12] was 49 µL/min/mg, the fraction unbound at 5 ug/ml [23] was 0.023 and the pIC50 (Cytochrome P450 3A4 [2]) was less than 4.30. For the same compound, the microsomal CLint [14] was 53 µL/min/mg and the AUC(0-inf) [19] was 31100 ng·h/mL.

For COc1ccc2c(O[C@H](C)c3nnc4ccc(-c5ccccc5)nn34)ccnc2c1, the pIC50 (Cytochrome P450 3A4 [1]) was 5.05 and the pIC50 (Cytochrome P450 3A4 [2]) was 4.74.

Work on COc1ccc2c(OCc3nnc4ccc(-c5ccc(F)c(F)c5)nn34)ccnc2c1 yielded a pIC50 (Cytochrome P450 3A4 [1]) of 5.19 and a pIC50 (Cytochrome P450 3A4 [2]) of less than 4.30.

With COc1ccc2c(SCc3nnc4ccc(-c5ccccc5)nn34)ccnc2c1 the pIC50 (Cytochrome P450 3A4 [1]) was 5.15, the pIC50 (Cytochrome P450 3A4 [2]) was 5.35 and the pIC50 [3] was less than 5.18. The IC50 shift (CYP3A4) was 0.64.

With COc1ccc2c(O[C@@H](C)c3nnc4ccc(-c5ccccc5)nn34)ccnc2c1 the pIC50 (Cytochrome P450 3A4 [1]) was 5.41 and the pIC50 (Cytochrome P450 3A4 [2]) was 4.85.
